Compound activity from PubChem.
Most compounds without a hit are left out; they make up all but 4.1% or so of the library.
ATG4B inh: inhibitors of human ATG4B cysteine protease. Q9Y4P1. ATG4B cleavage of LC3-PLA2, NBD-HPC fluorescence, 1 h. inhibition, % at 8.33 µM. 340,000 compounds, 0.51% hits; in the data active means inhibition above about 40%
MC4R antag cAMP: human MC4R antagonism in cAMP assay | MC4R-expressing cells, MTII-stimulated cAMP, LANCE TR-FRET | inhibition, % at 6.5 µM | 360,000 compounds, 0.48% hits | AID 540295;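 active means inhibition above its plate's cutoff, the mean of tested wells on that plate plus 3 SD, cut at about 29% in these data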;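 further: 0% = Melanotan II alone and 100% = Melanotan II plus saturating MCL0020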
Target sequence (P32245 whole entry, looked up): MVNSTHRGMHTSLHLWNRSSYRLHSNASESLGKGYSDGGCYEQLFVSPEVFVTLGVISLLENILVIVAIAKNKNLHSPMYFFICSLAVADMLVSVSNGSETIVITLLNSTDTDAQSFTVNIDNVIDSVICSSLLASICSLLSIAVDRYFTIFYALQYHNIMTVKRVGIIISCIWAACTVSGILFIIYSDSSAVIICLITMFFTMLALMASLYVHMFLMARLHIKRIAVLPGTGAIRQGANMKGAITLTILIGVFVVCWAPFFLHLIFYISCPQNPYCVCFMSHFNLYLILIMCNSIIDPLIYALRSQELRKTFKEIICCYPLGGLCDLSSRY
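Material – human MC4R-expressing U2OS cells · Repeats – no replicates · Detection – TR-FRET with Eu-cAMP and labeled anti-cAMP, 671 nm · Times – compound 30 min, challenge 1 h, detection 1 h · Compound – single nominal compound dose of 6.5 µM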
SMARCA2 act: activators of SMARCA2 function | MG213 cells, MMTV-luciferase reporter, dexamethasone, overnight | activation, % at 9.1 µM | 370,000 compounds, 1% hits | AID 652017; in the data active means activation above about 7.8%;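 further: 0% = vehicle wells and 100% = reference activator wells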
MPTP inh: blocks calcium-induced mitochondrial swelling; isolated mouse mitochondria, Ca2+ swelling absorbance, 30 min; inhibition, % at 10 µM; 360,000 compounds, 1.4% hits; AID 602449;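 active means inhibition of 50% or more, scaled per plate between neutral and stimulator controls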;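 further: 0% = DMSO wells given calcium and 100% = 1 mM EGTA wells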
MC4R ag barr: human MC4R agonism via beta-arrestin. P32245. U2OS MC4R beta-arrestin complementation, luminescence; percent of melanotan II response, DMSO zero. activation, % at 8.9 µM. 360,000 compounds, 0.98% hits. AID 540308;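 active means activation above a per-plate cutoff, the mean activation of sample wells on that plate plus 3 SD, cut at about 8% in these data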
ATG4B confirm: confirmation of human ATG4B inhibitors. shares compounds with ATG4B inh. ATG4B protease fluorescent substrate cleavage assay. inhibition, % at 8.33 µM. 320 compounds, 92% hits. AID 504757; in the data active means inhibition above about 39%
PLA2 ctr: PLA2 (human) inhibition in ATG4B counter-screen | purified PLA2, NBD-C6-HPC fluorescence, 45 min | inhibition, % at 8.33 µM | shares compounds with ATG4B inh | 1,600 compounds, 66% hits; in the data active means inhibition above about 50%
Target sequence (P04054 whole entry, looked up): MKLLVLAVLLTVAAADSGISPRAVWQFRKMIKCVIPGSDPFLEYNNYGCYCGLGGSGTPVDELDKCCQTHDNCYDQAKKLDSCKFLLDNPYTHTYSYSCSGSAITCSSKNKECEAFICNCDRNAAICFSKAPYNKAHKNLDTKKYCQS
U2OS cAMP counter: counter-screen for MC4R antagonists: nonselective cAMP signaling inhibitors. shares compounds with MC4R antag cAMP. parental U2OS, forskolin cAMP, LANCE TR-FRET. inhibition, % at 6.5 µM. 1,600 compounds, 26% hits;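 active means mean inhibition over triplicates above the low-control well mean plus 3 SD, set per campaign, cut at about 13% in these data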;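 further: signal is single emission at 671 nm which falls as cellular cAMP rises; 0% = forskolin-stimulated wells and 100% = buffer without forskolin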
MC4R cAMP antag: human MC4R cAMP antagonism confirmation; shares compounds with MC4R antag cAMP; MC4R-expressing cells, MTII-stimulated cAMP, TR-FRET; inhibition, % at 6.5 µM; 1,600 compounds, 27% hits; AID 602195; in the data active means inhibition above about 29%;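 further: 0% = agonist stimulated wells alone and 100% = agonist stimulated wells plus saturating reference antagonist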
MPTP counter: membrane potential counter-screen of mitochondrial pore inhibitors. shares compounds with MPTP inh. isolated mitochondria, Rhodamine 123 fluorescence. inhibition, % at 10 µM. 5,000 compounds, 78% hits. AID 624504; in the data active means inhibition above about 22%;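 further: 0% = DMSO vehicle and 100% = positive control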
Active calls of the source: *; . = no result given.

SMILES	ATG4B inh	MC4R antag cAMP	SMARCA2 act	MPTP inh	MC4R ag barr	PLA2 ctr	others
O=C1NC(=O)N(Cc2ccc(F)cc2)C(=O)/C1=C/c1cccs1	-10	68*	-3	-1	-1	.	U2OS cAMP counter=10;MC4R cAMP antag=6
CN(Cc1cccc(-c2ccncc2)c1)C(=O)Oc1ccccc1Cl	.	.	.	47	.	.
CC(C)(C)NC(=O)C1CN=C(c2ccccc2)c2cc(Cl)ccc2N1C(=O)C1CCC1 (stereo not drawn)	.	.	-4	.	.	.
NC(N)=N/N=C/c1ccc(N(c2ccccc2)c2ccccc2)cc1	53*	10	-4	1	4	66*
COC(=O)C1=C(c2ccc(F)cc2OCc2ccccc2)C[C@@H]2CC[C@H]1N2C(=O)NCc1ccccc1Br	64*	19	-2	1	0	79*
Cc1nc2c(=O)n(C)c(=O)nc-2n(C)n1	82*	-16	-8	-6	0	-9	ATG4B confirm=25
Oc1c(Br)c(Br)c(Br)c(Br)c1Br	60*	5	.	67*	2	62*	MPTP counter=87*
CC(NC(=O)OCc1ccccc1)[P+](=O)O (stereo not drawn)	.	.	0	.	.	.
COc1cccc(NC2=NCCS2)c1	.	.	-5	.	.	.
CCCC1(CC(C)CC)C(=O)NC(=O)NC1=O (stereo not drawn)	.	0	3	-1	-3	.
O=C1C(=O)c2cccc3cccc1c23	5	-2	-3	0	-2	.
CCCC(=O)N1c2ccc(Cl)cc2C(c2ccccc2)=NCC1C(=O)NC(C)(C)C (stereo not drawn)	.	.	0	.	.	.
CC(=O)O[C@@H]1/C=C/[C@](C)(O)C[C@@H](C)C/C=C/[C@H]2[C@H](O)C(C)=C(C)[C@H]3[C@H](Cc4ccccc4)NC(=O)[C@@]123	-5	.	.	.	.	.
CC(C)(C)n1nnnc1C(c1ccccc1)N1CCC2(CC1)C(=O)NCN2c1ccccc1 (stereo not drawn)	.	.	3	0	.	.
C/C(=N\N1CCCCC1c1cccnc1)c1c(O)n(C2CCCCC2)c(=S)[nH]c1=O (stereo not drawn)	43*	-2	0	-4	-1	37
Cc1ccccc1N1C(=O)NC(=O)/C(=C\c2cnn(-c3ccccc3)c2)C1=O	-1	41*	-1	10	-2	.	U2OS cAMP counter=14*;MC4R cAMP antag=14
Clc1ccc(C(c2ccc(Cl)cc2)n2cc[n+](CC(OCc3ccc(Cl)cc3Cl)c3ccc(Cl)cc3Cl)c2)cc1 (stereo not drawn)	45*	61*	-9	34	0	90*	U2OS cAMP counter=20*;MC4R cAMP antag=71*
O=C1NC(=O)C(=Cc2ccc(-c3ccc(F)cc3O)o2)C(=O)N1	-5	53*	2	14	2	.	U2OS cAMP counter=13*;MC4R cAMP antag=29*
CC12CCC3C(CC=C4CC5(CCC43C)OCCO5)C1CCC2=O (stereo not drawn)	-2	30*	-3	1	0	.	U2OS cAMP counter=0;MC4R cAMP antag=5
CC12Nc3ccccc3C(=O)N1Cc1cnnn1-c1ccccc12 (stereo not drawn)	.	.	-5	-2	.	.
COc1ccc(-n2c(/C=C/c3ccc(O)c(O)c3)nc3ccccc3c2=O)cc1	49*	-5	-3	5	0	52*
CC1Oc2cc3c(-c4c(O)cc(O)c5c(O)c6c(cc45)OC(C)C(C)C6=O)c(O)cc(O)c3c(O)c2C(=O)C1C (stereo not drawn)	26	20	.	18	9.7*	.
C=CCN(CC#CCO)Cc1ccc(OC)cc1OC	.	.	-3	.	.	.
Cc1ccc(N2C(=O)NC(=O)/C(=C\c3ccoc3)C2=O)cc1	1	6	3	1	-3	.
O=c1c2ccccc2nc(/C=C/c2ccccc2F)n1-c1ccccc1O	62*	10	-2	1	3	70*
SMILES	ATG4B inh	MC4R antag cAMP	SMARCA2 act	MPTP inh	MC4R ag barr	PLA2 ctr	others
O=C1NC(=O)C(=Cc2ccc(-c3ccc(Cl)cc3)o2)C(=O)N1	4	44*	.	11	1	.	U2OS cAMP counter=41*;MC4R cAMP antag=68*
O=C(Nc1ccc(Cl)cc1)O/N=C(\c1ccccc1)c1ccccn1	-4	-4	1	87*	-1	.	MPTP counter=101*
CCOC(=O)C1(c2ccccc2)CCN(CCC(=O)Nc2ccc(OC)cc2)CC1	.	0	1	0	-1	.
CCc1ccc(-c2nn(Cc3ccccc3)cc2C=O)cc1	68*	-5	5	1	-1	83*
CN1C2CCC1C(C(=O)Oc1ccccc1)C(c1ccc(Cl)cc1)C2 (stereo not drawn)	.	.	-5	.	.	.
O=C1NC(=O)N(Cc2ccccc2Cl)C(=O)/C1=C/c1cccs1	-1	36*	0	13	-3	.	U2OS cAMP counter=16*;MC4R cAMP antag=30*
CCOC(=O)CC[C@@H]1CC[C@]2(CCCN(Cc3cccnc3)C2)O1	.	.	-4	.	.	.
COc1ccc([C@@H]2C[C@H]3[C@@H](CN2)CON3C)cc1	.	.	1	.	.	.
CON(C)C(=O)Nc1ccc(Cl)cc1	9	0	1	12	-2	.
CN(C)C(=O)Oc1ccc(Cl)c2ccccc12	-11	1	-4	0	0	.
CCOC(=O)C1(c2ccccc2)CCN(CCC(=O)Nc2cccc(Br)c2)CC1	-11	7	0	77*	1	.	MPTP counter=11
CN1CC[C@@H]2CN[C@H](c3ccccc3)C[C@@H]21	.	.	0	.	.	.
Cc1cc(N2CCNC[C@H]2C)ccc1N1CC[C@H](O)C1	.	.	2	.	.	.
O=C1C(=O)c2ccccc2-c2ccccc21	85*	-26	-12	3	-1	-5	ATG4B confirm=27
Cc1cc(/C=C2\C(=O)NC(=O)N(c3ccc(Cl)cc3)C2=O)c(C)n1-c1sc2c(c1C#N)CCCC2	43*	6	0	4	1	19	ATG4B confirm=63*
